Measurements published in article PMC9826503 (Chemmedchem, 2022).
Read-outs that look alike come from different tables or passages of the source.

Key:
[1] = tested on: HeLa cervical cancer cell line; assay: Resazurin cytotoxicity assay, HeLa; assay type: cell-based
[2] = tested on: cancer cell lines (HeLa, HCC70, MCF-7); assay: Resazurin cytotoxicity assay, cancer cell lines as a group; assay type: cell-based; details: read-out: IC50 values against the cancer cells
In short: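 HeLa, HCC70 and MCF-7 cells seeded at 5000 cells/well and left to attach overnight (37 °C, 9 % CO2). Treated 96 h with test compound (15.63–500.00 μM), 2 % (v/v) DMSO vehicle, or paclitaxel control (0.16–500 nM). Resazurin then added for 2–4 h; fluorescence read at ex 560/em 590 nm. Done in triplicate; IC50 by non-linear regression.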

[3] = tested on: HCC70 triple negative breast cancer cell line; assay: Resazurin cytotoxicity assay, HCC70; assay type: cell-based; details: for IC50: read-out: HCC70 IC50 and SD
[4] = tested on: MCF-7 hormone responsive breast cancer cell line; assay: Resazurin cytotoxicity assay, MCF-7; assay type: cell-based; details: for IC50: read-out: MCF-7 IC50 and SD
[5] = tested on: non-tumorigenic breast epithelial cell line MCF12A; assay: Resazurin cytotoxicity assay, MCF-12A; assay type: cell-based; details: read-out: MCF-12A IC50 and SD
[6] = target: T1, recombinant human topoisomerase I (Homo sapiens, UniProt P11387); assay: Topoisomerase I inhibition; assay type: biochemical
T1 sequence (P11387 1-765): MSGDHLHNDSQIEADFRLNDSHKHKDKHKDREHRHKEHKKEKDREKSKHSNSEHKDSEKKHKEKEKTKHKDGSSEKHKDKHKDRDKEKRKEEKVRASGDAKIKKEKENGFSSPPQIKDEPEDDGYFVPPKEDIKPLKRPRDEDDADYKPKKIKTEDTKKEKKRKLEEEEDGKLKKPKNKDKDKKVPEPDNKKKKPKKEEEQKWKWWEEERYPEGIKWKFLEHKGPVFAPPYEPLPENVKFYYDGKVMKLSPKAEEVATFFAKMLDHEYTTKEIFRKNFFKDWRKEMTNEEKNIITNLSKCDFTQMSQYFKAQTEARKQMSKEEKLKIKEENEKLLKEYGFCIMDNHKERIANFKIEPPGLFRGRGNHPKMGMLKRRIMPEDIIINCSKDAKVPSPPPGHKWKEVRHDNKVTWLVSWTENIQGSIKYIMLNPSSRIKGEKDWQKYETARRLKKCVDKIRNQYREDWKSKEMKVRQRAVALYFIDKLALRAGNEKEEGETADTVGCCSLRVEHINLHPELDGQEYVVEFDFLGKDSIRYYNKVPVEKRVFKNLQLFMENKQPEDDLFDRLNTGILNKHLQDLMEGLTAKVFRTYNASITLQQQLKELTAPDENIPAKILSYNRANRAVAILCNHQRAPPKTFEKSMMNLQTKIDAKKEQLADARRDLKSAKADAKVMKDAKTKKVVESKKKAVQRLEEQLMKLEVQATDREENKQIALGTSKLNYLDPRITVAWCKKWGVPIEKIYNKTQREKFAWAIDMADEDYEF

[7] = target: T2, bovine serum albumin (BSA) (Bos taurus, UniProt P02769); assay: BSA UV-Vis absorption titration; assay type: binding; details: 280 nm
T2 sequence (P02769 25-607): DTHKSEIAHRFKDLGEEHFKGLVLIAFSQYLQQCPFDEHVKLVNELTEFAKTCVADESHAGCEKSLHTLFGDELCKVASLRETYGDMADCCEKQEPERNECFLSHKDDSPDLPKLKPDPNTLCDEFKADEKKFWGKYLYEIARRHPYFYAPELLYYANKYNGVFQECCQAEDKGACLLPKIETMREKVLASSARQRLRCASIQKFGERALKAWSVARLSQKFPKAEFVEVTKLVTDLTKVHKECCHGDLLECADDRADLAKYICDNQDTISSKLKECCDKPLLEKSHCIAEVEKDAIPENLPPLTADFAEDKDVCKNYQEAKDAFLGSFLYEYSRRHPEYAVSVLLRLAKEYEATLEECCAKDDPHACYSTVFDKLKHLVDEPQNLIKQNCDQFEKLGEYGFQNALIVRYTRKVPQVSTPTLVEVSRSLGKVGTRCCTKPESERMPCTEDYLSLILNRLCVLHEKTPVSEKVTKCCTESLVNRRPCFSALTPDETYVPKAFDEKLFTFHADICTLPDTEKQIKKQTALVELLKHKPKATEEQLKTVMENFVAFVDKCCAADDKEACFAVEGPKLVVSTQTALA
In short: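 BSA (~20 μM, PBS pH 7.2; concentration set from ε280 = 43824 M−1 cm−1) titrated with test compound (0–~380 μM; stocks in MeOH). Equal compound volumes added to the sample and reference cells; each mixture incubated 2 min. BSA absorbance at 280 nm fitted to a double-reciprocal plot of 1/(A0−A) vs 1/[compound]. kapp taken as the intercept/slope ratio.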

calf thymus DNA = assay: Methylene blue DNA competition assay; assay type: binding; details: 50 and 200 μM, 100 ng calf thymus DNA, 15 μg/mL methylene blue
In short: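 Each 100 μL reaction held methylene blue (15 μg/mL), calf thymus DNA (100 ng) and test compound (50 or 200 μM) in MilliQ water, with a 0.05 % (v/v) DMSO vehicle control. Mixtures were incubated 10 minutes at room temperature in the dark. An emission scan was then recorded under fixed excitation. Runs were done in triplicate.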

[8] = target: T2, bovine serum albumin (BSA); assay: BSA fluorescence quenching titration, with and without site markers; assay type: binding
In short: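 Emission spectra of BSA recorded at 293 K during titration with increasing test compound. Excitation 280 nm, emission 300–500 nm, slits 5 nm. Intensities corrected for inner filter effect using absorbances at the excitation and emission maxima. KSV from Stern-Volmer fit; kq = KSV/τ0, τ0 10−8 s. Site-marker runs: warfarin (site I) or ibuprofen (site II) added equimolar to BSA (each 5 μM) before titration.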

[9] = Time-dependent stability studies by UV-Vis spectrophotometry; assay type: physicochemical; details: 10^−5 M, 1 hour intervals for 24 hours
In short: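 Test compound was dissolved at 10−5 M in anhydrous DMSO at room temperature and filtered. UV-Vis spectra were then recorded hourly over 24 hours.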

human genomic DNA (gDNA) = assay: Agarose gel electrophoresis, ethidium bromide displacement from gDNA; assay type: binding
In short: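 Human genomic DNA (100 ng) was incubated with test compound at 50 or 200 μM for 4 hours at 37 °C, alongside a 2 % (v/v) DMSO control and a cisplatin (200 μM) control. Mixtures with loading dye were run on a 0.8 % (w/v) agarose gel containing ethidium bromide, 45 min at 90 V in 1× TAE (40 mM Tris-acetate, 1 mM EDTA). Bands were imaged, and EtBr staining intensity was compared across lanes.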

[10] = (IC50 value in MCF12-A)/(IC50 value in cancer cell line)
[11] = Ibuprofen site marker (site II)
[12] = No Site marker, KSV=kq τ0, τ0 10^−8 s
[13] = 96 hours, non-cancerous control

Row | apparent association constant (kapp) [7] [M⁻¹] | K SV [8, 11] [M⁻¹] | k q [8, 11] [M⁻¹ s⁻¹] | K SV ([8]; No Site marker) [M⁻¹] | k q [8, 12] [M⁻¹ s⁻¹] | K SV ([8]; Warfarin site marker (site I)) [M⁻¹] | k q ([8]; Warfarin site marker (site I)) [M⁻¹ s⁻¹] | Compound | IC50 ([4]; 96 hours) [µM] | Competition with methylene blue for DNA binding (intercalation) (calf thymus DNA) | IC50 [5, 13] [µM] | Stability in anhydrous DMSO (UV-Vis spectral changes) [9] | Intensity of EtBr stained gDNA band (human genomic DNA (gDNA); higher concentration (200 μM)) | further results
1 |  |  |  |  |  |  |  | CC(=O)O[C@H]1C(=O)[C@@]2(C)[C@H]([C@H](OC(=O)c3ccccc3)[C@]3(O)C[C@H](OC(=O)[C@H](O)[C@@H](NC(=O)c4ccccc4)c4ccccc4)C(C)=C1C3(C)C)[C@]1(OC(C)=O)CO[C@@H]1C[C@@H]2O [Paclitaxel, paclitaxel, reference compound] |  |  |  |  |  | SI (selectivity index), HeLa [1, 10]: 5.96; IC50 [2]: 2.4 to 3.92 nM; SI (selectivity index), HCC70 [3, 10]: 4.12; IC50 ([3]; Homo sapiens, HCC70, 96 h): 0.00392 ± 0.00103 µM; SI (selectivity index), MCF-7 [4, 10]: 6.73; IC50 ([4]; Homo sapiens, MCF7, 96 h): 0.0024 ± 0.00111 µM; IC50 ([5]; Homo sapiens, MCF-12A, 96 h): 0.0162 ± 0.00108 µM
2 |  |  |  |  |  |  |  | CC[C@@]1(O)C(=O)OCc2c1cc1n(c2=O)Cc2cc3ccccc3nc2-1 [camptothecin, reference compound] |  |  |  |  |  | Inhibition of Topo I activity ([6]; 200 μM): failed to inhibit the enzyme
3 | 18900 | 9130 | 9.13e+11 | 69500 | 6.95e+12 | 1290 | 1.29e+11 | cis‐Cl, trans‐P‐[RuCl2(PPh3)2(btm)] [Compound 3] | 8.87 ± 1.12 | no effect on the ability of methylene blue to bind to the DNA | 36.5 ± 1.08 | blue‐shifted and decreasing MLCT band at 525 nm and an emerging MLCT band at 437 nm | considerable dose‐dependent reduction in intensity | IC50 ([1]; read-out: HeLa IC50 and SD, 96 hours): 6.29 ± 1.1 µM; Inhibition of Topo I activity ([6]; 50 μM): complete inhibition of Topo I
4 | 90200 | 1360 | 1.36e+11 | 88400 | 8.84e+12 | 2090 | 2.09e+11 | trans‐P‐[RuCl(PPh3)2(pmt)]Cl [Compound 1] | 5.2 | competitively bind to the calf thymus DNA in a concentration‐dependent manner | 60.1 | noticeable alterations in the electronic spectrum | considerable dose‐dependent reduction in intensity | Inhibition of Topo I activity ([6]; 50 and 200 μM): inhibited Topo I activity; fold less cytotoxic towards HCC70 compared to MCF-7 ([3]; HCC70 versus MCF-7): more than 10 fold; IC50 ([3]; 96 hours): 75.5 µM; Intensity of EtBr stained gDNA band (human genomic DNA (gDNA); lower concentration (50 μM), relative to DMSO control): decreases in the intensity of the EtBr stained gDNA
